One experiment deals with U2OS. As to the kind of experiment: Cytotoxicity against human U2OS cells assessed as cell viability by MTT assay. The class given is functional, cell-based. In outline: (§1)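 RD2, RH30 and U2OS sarcoma cells were seeded at 3000 cells/well and incubated 24 h at 37 °C. Compounds were then added in triplicate at 0.1–10 or 0.1–20 μM in the presence of 10% FBS, from 20 mM DMSO stocks. IC50 was obtained by curve fitting.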
(Tetrazolium dyes change colour on reduction, which living cells bring about.)

Another experiment deals with EW8. Briefly: Effect on total STAT3 expression in human EW8 cells at 0.5 to 1 uM after 8 hrs by Western blot analysis. In kind it is functional, cell-based. In outline: (§2)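 EW8 Ewing's sarcoma cells were treated with 0.5–1 μM compound or DMSO for 8 h, in 10% FBS at 60–80% confluence. Whole-cell RIPA lysates were analyzed by SDS-PAGE and PVDF Western blot, with primary antibody 1:1,000, HRP secondary 1:10000 and ECL detection. Blots were probed for P-STAT3, total STAT3, phosphorylated ERK1/2 and cleaved caspase 3.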
(In general: Immunoblotting shows a protein as a band on a membrane.)

In experiment [1] the target is Signal transducer and activator of transcription 3 (Homo sapiens) (UniProt P40763). As to the kind of experiment: Inhibition of constitutive STAT3 Y705 phosphorylation in human Rh30 cells after 16 hrs by Western blot analysis. The class given is cell-based. In outline:
(§3)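 RH30 cells at 60–80% confluence in 10% FBS were treated with compound or DMSO for 16 h. Whole-cell extracts were made in cold RIPA buffer with protease and phosphatase inhibitor cocktails. Extracts were run on SDS-PAGE and transferred to PVDF. Blots were probed for P-STAT3 (Tyr705) and total STAT3 with primary antibody 1:1,000 and HRP secondary 1:10000, then detected by ECL.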

Experiment [2] in a line: Cytotoxicity against human Rh30 cells assessed as cell viability by MTT assay. In kind it is functional, cell-based. As to conditions: SJRH30. In outline: as §1
Experiment [3] has as its target Signal transducer and activator of transcription 3 (Homo sapiens) (UniProt P40763). Briefly: Inhibition of constitutive STAT3 Y705 phosphorylation in human EW8 cells after 8 hrs by Western blot analysis. In kind it is cell-based. The method, boiled down: as §2
The target is the same in experiment [4]. Briefly: Inhibition of IL6-induced STAT3 Y705 phosphorylation in human MCF7 cells at 0.25 to 1 uM incubated for 5 hrs prior to IL6 induction measured after 30 mins by Western blot analysis. The class given is cell-based. In outline:
(§4)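 MCF-7 cells, which lack persistent P-STAT3, were allowed to adhere overnight and then serum-starved overnight. They were left untreated or pretreated with compound or DMSO for 5 h, then stimulated with IL-6 at 25 ng/mL. Cells were harvested 30 min later and probed for P-STAT3 (Tyr705) and STAT3 by Western blot using RIPA lysates and ECL.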

The test system of experiment [5] is MDA-MB-231. As to the kind of experiment: Antitumor activity against human MDA-MB-231 cells xenografted in Harlan athymic nude mouse assessed as decrease in tumor size at 5 mg/kg, ip measured for 21 days. The class given is functional, organism-based. Also on record: dose 5 mg/kg. The method, boiled down: (§5)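 Female athymic nude mice, 6 weeks old, received 5 × 10^6 MDA-MB-231 cells subcutaneously in the flank. After tumors developed, they were split into two groups of eight tumors each: DMSO vehicle control, or 5 mg/kg IP. The drug was formulated in Cremaphor, DMSO and 5% dextrose. Tumor L and W were measured by caliper every other day. Volume = 0.5236 × L × W2. Treatment lasted 21 days.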
(In general: In xenograft studies the graft and the host belong to different species.)

Experiment [6] in a line: Cytotoxicity against human RD2 cells assessed as cell viability by MTT assay. The class given is functional, cell-based. In outline:
as §1

The target in experiment [7] is T1, Signal transducer and activator of transcription 1-alpha/beta (Homo sapiens) (UniProt P42224).
T1 sequence (whole entry): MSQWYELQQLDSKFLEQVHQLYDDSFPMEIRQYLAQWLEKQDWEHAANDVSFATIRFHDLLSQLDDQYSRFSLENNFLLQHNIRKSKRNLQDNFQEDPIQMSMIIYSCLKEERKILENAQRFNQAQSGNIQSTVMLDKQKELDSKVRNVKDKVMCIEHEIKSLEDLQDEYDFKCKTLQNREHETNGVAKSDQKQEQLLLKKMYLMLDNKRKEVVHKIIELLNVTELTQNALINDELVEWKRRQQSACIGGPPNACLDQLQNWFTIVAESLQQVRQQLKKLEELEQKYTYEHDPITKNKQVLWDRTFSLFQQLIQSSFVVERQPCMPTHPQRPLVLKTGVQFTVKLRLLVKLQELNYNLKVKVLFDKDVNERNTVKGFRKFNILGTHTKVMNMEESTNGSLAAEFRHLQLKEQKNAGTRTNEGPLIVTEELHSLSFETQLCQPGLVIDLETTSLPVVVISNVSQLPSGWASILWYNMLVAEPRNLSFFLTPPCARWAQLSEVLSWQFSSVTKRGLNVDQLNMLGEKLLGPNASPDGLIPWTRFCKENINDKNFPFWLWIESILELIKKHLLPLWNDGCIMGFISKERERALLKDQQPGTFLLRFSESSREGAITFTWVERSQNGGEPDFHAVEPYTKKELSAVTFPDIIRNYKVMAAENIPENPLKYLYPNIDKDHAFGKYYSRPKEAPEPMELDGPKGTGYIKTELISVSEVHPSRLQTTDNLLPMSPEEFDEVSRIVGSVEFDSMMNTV
Briefly: Inhibition of IFN-gamma-induced STAT1 Y701 phosphorylation in human DAOY cells at 1 to 5 uM incubated for 2 hrs prior to IFN-gamma induction measured after 30 mins by Western blot analysis. In kind it is cell-based. The method, boiled down: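 DAOY cells were serum-starved overnight and left untreated or treated with 1–5 μM compound or DMSO for 2 h. They were then stimulated with IFN-γ at 50 ng/mL and harvested 30 min later. STAT1 phosphorylation was analyzed by Western blot from RIPA lysates, with ECL detection.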

Experiment [8] deals with Mitogen-activated protein kinase; ERK1/ERK2 (Homo sapiens) (UniProt P27361+P28482). Briefly: Inhibition of ERK1/2 phosphorylation in human EW8 cells at 0.5 to 1 uM after 8 hrs by Western blot analysis. In kind it is cell-based. In outline: as §2
Chain of Mitogen-activated protein kinase; ERK1/ERK2 (Homo sapiens) (P27361 whole entry, looked up): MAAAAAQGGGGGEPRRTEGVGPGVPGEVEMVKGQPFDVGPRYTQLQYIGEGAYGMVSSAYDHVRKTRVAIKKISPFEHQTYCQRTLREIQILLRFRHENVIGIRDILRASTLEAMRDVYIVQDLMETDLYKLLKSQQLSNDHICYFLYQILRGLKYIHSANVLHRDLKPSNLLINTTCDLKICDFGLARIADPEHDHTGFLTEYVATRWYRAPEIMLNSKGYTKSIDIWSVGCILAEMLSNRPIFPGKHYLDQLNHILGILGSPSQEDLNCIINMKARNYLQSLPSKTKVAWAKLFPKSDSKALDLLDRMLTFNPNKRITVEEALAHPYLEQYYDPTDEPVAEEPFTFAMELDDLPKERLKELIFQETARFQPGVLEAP
Chain of Mitogen-activated protein kinase; ERK1/ERK2 (Homo sapiens) (P28482 whole entry, looked up): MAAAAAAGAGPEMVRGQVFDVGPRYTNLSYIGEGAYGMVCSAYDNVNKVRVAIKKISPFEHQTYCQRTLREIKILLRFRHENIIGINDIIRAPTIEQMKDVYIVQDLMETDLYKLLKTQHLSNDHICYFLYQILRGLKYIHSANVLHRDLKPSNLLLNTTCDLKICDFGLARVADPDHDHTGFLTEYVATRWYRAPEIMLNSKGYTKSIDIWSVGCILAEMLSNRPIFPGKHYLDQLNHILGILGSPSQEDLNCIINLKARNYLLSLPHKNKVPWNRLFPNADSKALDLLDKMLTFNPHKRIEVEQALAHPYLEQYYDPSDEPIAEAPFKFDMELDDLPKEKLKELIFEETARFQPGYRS
The target of experiment [9] is Signal transducer and activator of transcription 3 (Homo sapiens) (UniProt P40763). Briefly: Inhibition of constitutive STAT3 Y705 phosphorylation in human EW8 cells assessed as appearance of cleaved caspase 3 at 0.5 to 1 uM after 8 hrs by Western blot analysis. In kind it is cell-based. In outline: as §2
Chain of Signal transducer and activator of transcription 3 (Homo sapiens) (P40763 whole entry): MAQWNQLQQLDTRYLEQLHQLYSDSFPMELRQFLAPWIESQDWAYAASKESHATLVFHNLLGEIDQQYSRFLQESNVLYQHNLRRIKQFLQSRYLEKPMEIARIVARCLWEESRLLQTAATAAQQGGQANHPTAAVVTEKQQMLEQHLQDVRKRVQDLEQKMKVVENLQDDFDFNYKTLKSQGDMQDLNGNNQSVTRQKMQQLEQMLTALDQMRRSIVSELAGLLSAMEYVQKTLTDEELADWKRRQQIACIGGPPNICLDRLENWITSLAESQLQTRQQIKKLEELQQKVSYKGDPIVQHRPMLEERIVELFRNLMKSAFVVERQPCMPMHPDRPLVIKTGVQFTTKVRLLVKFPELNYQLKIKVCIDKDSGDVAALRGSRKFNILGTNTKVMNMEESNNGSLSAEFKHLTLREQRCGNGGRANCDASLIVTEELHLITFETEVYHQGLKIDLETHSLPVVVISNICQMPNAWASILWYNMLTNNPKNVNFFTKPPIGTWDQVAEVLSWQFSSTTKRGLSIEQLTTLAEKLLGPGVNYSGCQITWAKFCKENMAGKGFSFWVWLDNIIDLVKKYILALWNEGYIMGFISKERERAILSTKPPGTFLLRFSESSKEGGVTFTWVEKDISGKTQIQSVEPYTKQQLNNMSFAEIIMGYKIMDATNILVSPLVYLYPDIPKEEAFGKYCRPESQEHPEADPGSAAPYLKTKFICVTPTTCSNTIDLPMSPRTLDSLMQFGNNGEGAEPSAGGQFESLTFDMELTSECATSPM
Experiment [10] shares this target. Briefly: Inhibition of IL6-induced STAT3 Y705 phosphorylation in human DAOY cells at 1 to 5 uM incubated for 2 hrs prior to IL6 induction measured after 30 mins by Western blot analysis. In kind it is cell-based. The method, boiled down: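 DAOY medulloblastoma cells were allowed to adhere, then serum-starved overnight. They were left untreated or pretreated with 1–5 μM compound or DMSO for 2 h, then stimulated with IL-6. Cells were harvested 30 min after stimulation. P-STAT3 (Tyr705) and STAT3 were detected by Western blot from RIPA lysates, with ECL detection.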

Experiment [11] concerns SJRH30. Briefly: Effect on total STAT3 expression in human Rh30 cells at 0.25 to 1 uM after 16 hrs by Western blot analysis. In kind it is functional, cell-based. In outline: as §3
For experiment [12], the system named is MDA-MB-231. As to the kind of experiment: Antitumor activity against human MDA-MB-231 cells xenografted in Harlan athymic nude mouse assessed as tumor growth inhibition at 5 mg/kg, ip measured for 21 days. In kind it is functional, organism-based. Also on record: dose 5 mg/kg. In outline: as §5
Experiment [13] can be described thus: Cytotoxicity against human U373 cells assessed as cell viability after 72 hrs by MTT assay. The class given is functional, cell-based, U-373MG ATCC. As to conditions: U373 MG.
For experiment [14], the system named is MDA-MB-231. Briefly: Cytotoxicity against human MDA-MB-231 cells assessed as cell viability after 72 hrs by MTT assay. The class given is functional, cell-based. The conditions noted are these: MDA-MB-231, 72 h.
A short description of experiment [15]: Cytotoxicity against human U87 cells assessed as cell viability after 72 hrs by MTT assay. In kind it is functional, cell-based, U-87MG ATCC. The conditions noted are these: U-87 MG.
For the next experiment, the system named is PANC-1. Briefly: Cytotoxicity against human PANC1 cells assessed as cell viability after 72 hrs by MTT assay. In kind it is functional, cell-based. The conditions noted are these: PANC-1, 72 h.
Another experiment concerns SK-BR-3. As to the kind of experiment: Cytotoxicity against human SKBR3 cells assessed as cell viability after 72 hrs by MTT assay. In kind it is functional, cell-based. As to conditions: SK-BR-3, 72 h.
The target in experiment [16] is Signal transducer and activator of transcription 3 (Homo sapiens) (UniProt P40763). Briefly: Inhibition of IL6-induced STAT3 Y705 phosphorylation in human MCF7 cells at 0.5 to 2.5 uM incubated for 5 hrs prior to IL6 induction measured after 30 mins by Western blot analysis. In kind it is cell-based. In outline:
as §4

In experiment [17] the test system is SJRH30. As to the kind of experiment: Effect on total STAT3 expression in human Rh30 cells at 0.5 to 2.5 uM after 16 hrs by Western blot analysis. The class given is functional, cell-based. The method, boiled down:
as §3

These results are taken from ChEMBL document CHEMBL2380221, “Discovery of novel STAT3 small molecule inhibitors via in silico site-directed fragment-based drug design” (J Med Chem, 2013).

The source made the active and inactive calls. The rule behind the calls is not given here.

Consider `O=C1C(Nc2ccccc2)=CC2=NS(=O)(=O)c3cccc1c32`, for which the 50% inhibitory concentration (IC50) in the experiment with U2OS was 5000 nM.

Consider `NS(=O)(=O)c1cccc2c1C(=O)C=C(Nc1cccnc1)C2=O`, for which the result in the experiment on EW8 and with SJRH30 [11] was inactive. The inhibition entry in experiment [1] and in [3] was “Dose-dependent effect” throughout. Also, the values for the IC50 (in [2]; in [6]; with U2OS) were 550 nM, 1390 nM and 500 nM, respectively. Also, the inhibition result in [4], in experiment [9] and in experiment [10] was “Active” in each case. The result in the experiment with MDA-MB-231 [5] was Active. Besides, the inhibition result in experiment [7] and in [8] was “inactive” in each case. Besides, in the experiment on MDA-MB-231 [12], the TGI entry is “Active”.

On to `NS(=O)(=O)c1cccc2c1C(=O)C=C(Nc1ccccc1)C2=O`, for which the IC50 in the experiment with U2OS is over 5000 nM.

Regarding `O=C1C(Nc2ccc3ccccc3c2)=CC2=NS(=O)(=O)c3cccc1c32`, in the experiment with U2OS, the IC50 turned out to be 2500 nM.

For `NS(=O)(=O)c1cccc2c1C(=O)c1cccc(O)c1C2=O`, the IC50 (in experiment [13]; with MDA-MB-231 [14]; in experiment [15]; in the experiment with PANC-1; in the experiment with SK-BR-3) was 160 nM throughout.

Regarding `O=C1C(Nc2ccc([N+](=O)[O-])cc2Cl)=CC2=NS(=O)(=O)c3cccc1c32`, the inhibition entry in experiment [1] is “Dose-dependent effect”. In addition, the IC50 in experiment [2] is 1140 nM; in [6], 2560 nM; in the experiment with U2OS, 1390 nM. Further, the inhibition entry in [16] is “Active”. Further, in the experiment with SJRH30 [17], the outcome was inactive.

The IC50 is the concentration that gives 50% inhibition.
